We go through 14 compounds from PubChem BioAssay.

A short description of test [1]: Her2 expression decrease, cell viability multiplex – SKBR3 breast tumor cells, AlphaScreen, ATP viability, primary screen (AID 461;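 active means Her2 level under about 52% in both replicate screens, with viability over 70% of control, limit read from the data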;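 on Her2 level: lower value means less Her2 protein in the cells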;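 on viability: percent of carrier control wells set as 100% viability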). Conditions: SKBR3 Her2 protein level, 18-24 h, measured here: SKBR3 viability, ATP luminescence, at 10 µM. On the technique in general: Bead proximity is the source of the signal in Alpha formats.
The target in test [2] is Receptor tyrosine-protein kinase erbB-2 (Homo sapiens) (UniProt P04626). The test is described as above. Conditions: 18-24 h, at 10 µM, stronger effect = lower value.
Test [3] is described as follows: reduced viability of SK-BR-3 breast cancer cells – cell-based, 24 h, human, pilot screen (AID 572;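 active means viability at or below 10% of carrier control in both of two separate runs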;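 further: compound exposure lasted between 18 and 24 h rather than exactly 24 h; 100% = carrier-treated control wells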). The conditions noted are these: SK-BR-3 viability, CellTiter-Glo luminescence, at 10 µM, stronger effect = lower value. (Cellular ATP, detected with luciferase, serves as a proxy for viable cell number.)
The nature of test [4]: HUVEC growth inhibition – cell-based, human, primary screen (AID 575;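 active means viability at or below 30% in both replicate assays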;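 further: 100% = median of untreated cell wells with 0.1% DMSO on each plate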). Conditions: HUVEC proliferation, CellTiter-Glo luminescence, 72 h; at 10 µM; stronger effect = lower value. The gist of the method: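 Assay system: primary human umbilical vein endothelial cells / Buffer or medium: endothelial basal medium with 2% FBS plus growth supplements / Compound dosing: one dose, 10 µM final, 0.1% DMSO / Timing: 72 h treatment at 37 °C / Signal: CTG luminescence / Benchmarks: 32 DMSO-only cell-control wells (high), 32 MePR drug-control wells (low) per plate / Plate: collagen-coated 384-well format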

The nature of test [5]: H69AR cell proliferation blockers – human, duplicate replicates, primary screen (AID 580).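 Further: 100% = mean luminescence of untreated wells and 0% = no signal.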 Conditions: H69AR lung tumor cells viability, ATP luminescence, 72 h; at 10 µM; stronger effect = lower value.
Test [6] in a line: MRP1 drug-resistance reversers in H69AR cells – cell-based, doxorubicin co-treatment, pilot screen (AID 601;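 active means viability loss from added drug above about 55%, and viability with drug at most 40%, in both replicates, limit read from the data, passing the limit was not always enough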). Conditions: CellTiter-Glo, 72 h, at 10 µM; for differential viability (reversal): stronger effect = higher value.
Test [7] is described as follows: yeast transport mutant growth inhibition pilot in 384-well plates, post-Golgi transport modulator project (AID 636; in the data active means inhibition above about 31%). Conditions: absorbance 615 nm, about 18 h, stronger effect = higher value.
A short description of test [8]: growth suppression of yeast trafficking mutant, preliminary HTS, modulators of trafficking downstream of Golgi apparatus project, 1536-format plate, OD 615 nm (AID 637; in the data active means inhibition above about 30%). Conditions: yeast transport mutant growth, absorbance 615 nm, 18 h; stronger effect = higher value.
Where [9] appears, read: H69AR cells + 2 uM doxorubicin, measured here: viability with 2 uM doxorubicin, stronger effect = lower value.
Setting [10] is: H69AR cells, compound alone cytotoxicity.

Calls of active or inactive are those of the source.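 How the source made its calls, unless noted: active means viability at or under a set limit in both replicates, limit being median viability minus 3 SD (cut at about 48% in these data, passing the limit was not always enough); inconclusive means at or under the limit in just one replicate; inactive means at or above the limit in both replicates.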

Chain of Receptor tyrosine-protein kinase erbB-2 (Homo sapiens) (P04626 whole entry, looked up): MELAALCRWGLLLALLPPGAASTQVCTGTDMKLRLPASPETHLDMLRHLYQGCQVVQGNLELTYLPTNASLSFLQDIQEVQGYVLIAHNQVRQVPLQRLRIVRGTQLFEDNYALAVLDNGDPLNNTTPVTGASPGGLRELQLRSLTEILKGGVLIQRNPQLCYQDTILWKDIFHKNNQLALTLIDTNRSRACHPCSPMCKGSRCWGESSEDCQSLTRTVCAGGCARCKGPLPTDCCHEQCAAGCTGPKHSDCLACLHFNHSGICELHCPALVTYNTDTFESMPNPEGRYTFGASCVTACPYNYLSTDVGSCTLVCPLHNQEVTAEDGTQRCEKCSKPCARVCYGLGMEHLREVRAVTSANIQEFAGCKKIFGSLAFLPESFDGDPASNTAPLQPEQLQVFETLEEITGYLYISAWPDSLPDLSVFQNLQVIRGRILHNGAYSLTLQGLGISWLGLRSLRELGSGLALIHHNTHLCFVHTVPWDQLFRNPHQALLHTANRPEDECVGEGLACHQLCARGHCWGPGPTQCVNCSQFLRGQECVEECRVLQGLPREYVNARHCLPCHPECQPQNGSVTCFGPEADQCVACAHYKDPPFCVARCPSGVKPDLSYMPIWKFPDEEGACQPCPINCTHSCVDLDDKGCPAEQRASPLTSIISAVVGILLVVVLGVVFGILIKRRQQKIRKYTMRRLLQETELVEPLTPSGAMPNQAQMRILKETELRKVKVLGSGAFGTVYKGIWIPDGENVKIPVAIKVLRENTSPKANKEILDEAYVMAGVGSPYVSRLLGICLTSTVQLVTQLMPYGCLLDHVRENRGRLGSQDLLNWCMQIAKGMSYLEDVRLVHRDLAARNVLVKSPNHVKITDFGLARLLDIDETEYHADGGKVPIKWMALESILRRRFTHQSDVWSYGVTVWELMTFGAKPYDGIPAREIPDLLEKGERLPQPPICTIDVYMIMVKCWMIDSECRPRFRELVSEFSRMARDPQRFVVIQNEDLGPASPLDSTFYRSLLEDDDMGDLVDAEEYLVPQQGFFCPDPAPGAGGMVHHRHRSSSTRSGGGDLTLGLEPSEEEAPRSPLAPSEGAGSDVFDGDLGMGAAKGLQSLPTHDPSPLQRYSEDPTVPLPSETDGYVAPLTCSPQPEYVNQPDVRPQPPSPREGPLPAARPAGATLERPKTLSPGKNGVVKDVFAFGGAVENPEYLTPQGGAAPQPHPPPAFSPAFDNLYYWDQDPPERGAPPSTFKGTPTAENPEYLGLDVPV

For the compound `C=C(C)Cn1c(SCC)nc2ccccc2c1=O`, the viability in test [1] is 93%; in test [3] it was 93% (inactive); in test [4], 104% (inactive); in test [5], 85.6% (inactive); in test [6] (setting [9]), 88.6%; in test [6] (setting [10]) it was 85.6%. For the same compound, the Her2 level in test [2] is 97.5% (inactive). Also, in test [6] (H69AR cells + 2 uM doxorubicin), the differential viability (reversal) is -3% (inactive). For the same compound, the inhibition in test [7] is -5.39% (inactive); in test [8], -3.27% (inactive).
For `Nc1nc(-c2ccccc2Br)cs1`, the viability was 91.5% in test [1]; 91.5% (inactive) in test [3]; 86.3% (inactive) in test [4]; 91.5% (inactive) in test [5]; 81.8% in test [6] (setting [9]); 91.5% in test [6] (setting [10]). Further, the Her2 level in test [2] is 96.5% (inactive). Further, the differential viability (reversal) in test [6] (H69AR cells + 2 uM doxorubicin) was 9.75% (inactive). Moreover, the figures for the inhibition in test [7] and in test [8] were -0.66% (inactive) and -8.55% (inactive), respectively.
As to `Cc1ccc(OCCC(=O)OCC(=O)C(C)(C)C)cc1`, the viability in test [1] is 81.5%; in test [3], 81.5% (inactive); in test [4] it was 94.2% (inactive); in test [5], 92.8% (inactive); in test [6] (setting [9]), 85%; in test [6] (setting [10]), 92.8%. Further, the Her2 level in test [2] was 92.5% (inactive). Moreover, the differential viability (reversal) in test [6] (H69AR cells + 2 uM doxorubicin) is 7.79% (inactive). The inhibition in test [7] is 0.26% (inactive); in test [8] it was -3.67% (inactive).
For the compound `O=C(Nc1ccccc1)c1ccc(NCC2CCCO2)c(S(=O)(=O)N2CCOCC2)c1` (stereo not given), the viability in test [1] is 87%; in test [3] it was 87% (inactive); in test [4], 102% (inactive); in test [5] it was 90% (inactive); in test [6] (setting [9]) it was 85.7%; in test [6] (setting [10]), 90%. Also, the Her2 level in test [2] was 95% (inactive). For the same compound, the differential viability (reversal) in test [6] (H69AR cells + 2 uM doxorubicin) was 4.29% (inactive). The inhibition is -3.16% (inactive) in test [7] and -5.87% (inactive) in test [8].
For `CN(Cc1ccccc1)C(=O)c1ccc2c(c1)OCO2`, the viability in test [1] is 101%; in test [3], 101% (inactive); in test [4] it was 88.2% (inactive); in test [5], 108% (inactive); in test [6] (setting [9]), 90.3%; in test [6] (setting [10]) it was 108%. Further, the Her2 level in test [2] is 97% (inactive). In test [6] (H69AR cells + 2 uM doxorubicin), the differential viability (reversal) is 17.7% (inactive). For the same compound, the inhibition in test [7] was -2.53% (inactive); in test [8], 4.43% (inactive).
For `O=c1[nH]cnc2c1nc(SCc1ccccc1)n2C1OC(CO)C(O)C1O` (stereo not given), the viability was 94.5% in test [1]; 94.5% (inactive) in test [3]; 92.4% (inactive) in test [4]; 101% (inactive) in test [5]; 92.2% in test [6] (setting [9]); 101% in test [6] (setting [10]). The Her2 level in test [2] is 88% (inactive). Further, the differential viability (reversal) in test [6] (H69AR cells + 2 uM doxorubicin) was 8.52% (inactive). Besides, the inhibition in test [7] is -5.54% (inactive); in test [8], 4.6% (inactive).
For the compound `O=C(NCCCN1CCCC1=O)c1cncc(Br)c1`, the viability in test [1] is 97%; in test [3], 97% (inactive); in test [4], 98.5% (inactive); in test [5] it was 103% (inactive); in test [6] (setting [9]), 93%; in test [6] (setting [10]), 103%. In addition, the Her2 level in test [2] is 83.5% (inactive). In test [6] (H69AR cells + 2 uM doxorubicin), the differential viability (reversal) was 10.1% (inactive). In addition, the results for the inhibition in test [7] and in test [8] were -6.67% (inactive) and 6.56% (inactive), respectively.
`O=C(c1ccc(-c2cccc(C(F)(F)F)c2)o1)N1CCOCC1`: the viability in test [1] was 95.5%; in test [3], 95.5% (inactive); in test [4], 72.8% (inactive); in test [5] it was 92.7% (inactive); in test [6] (setting [9]) it was 76.6%; in test [6] (setting [10]) it was 92.7%. The Her2 level in test [2] is 118% (inactive). Moreover, the differential viability (reversal) in test [6] (H69AR cells + 2 uM doxorubicin) was 16.1% (inactive). Moreover, the inhibition in test [7] was -4.8% (inactive); in test [8] it was -2.58% (inactive).
For the compound `NCc1cccc(-n2cccn2)c1`, the viability was 110% in test [1]; 110% (inactive) in test [3]; 93.2% (inactive) in test [4]; 82.6% (inactive) in test [5]; 92.8% in test [6] (setting [9]); 82.6% in test [6] (setting [10]). Further, the Her2 level in test [2] was 103% (inactive). For the same compound, in test [6] (H69AR cells + 2 uM doxorubicin), the differential viability (reversal) is -10.1% (inactive). Also, the results for the inhibition in test [7] and in test [8] were -3.64% (inactive) and -2.7% (inactive), respectively.
In the case of `CN(C)S(=O)(=O)c1ccc(C(=O)N2CCC(c3nc4ccccc4o3)CC2)cc1`, the viability in test [1] was 82%; in test [3], 82% (inactive); in test [4], 95.1% (inactive); in test [5], 83% (inactive); in test [6] (setting [9]), 74.1%; in test [6] (setting [10]), 83%. Moreover, in test [2], the Her2 level is 83% (inactive). For the same compound, the differential viability (reversal) in test [6] (H69AR cells + 2 uM doxorubicin) was 8.86% (inactive). In addition, the inhibition was -4.67% (inactive) in test [7] and -6.07% (inactive) in test [8].
Turning to `CCC(=O)Nc1ccc(F)c(Cl)c1`, the viability in test [1] is 108%; in test [3], 108% (inactive); in test [4] it was 97.9% (inactive); in test [5] it was 94.7% (inactive); in test [6] (setting [9]), 91.1%; in test [6] (setting [10]) it was 94.7%. Also, the Her2 level in test [2] was 99% (inactive). Also, the differential viability (reversal) in test [6] (H69AR cells + 2 uM doxorubicin) is 3.67% (inactive). Besides, the inhibition in test [7] was -6.53% (inactive); in test [8], 3.71% (inactive).
In the case of `COc1ccc2oc(=O)c(C(=O)N3CCN(c4ccccc4F)CC3)cc2c1`, the viability in test [1] is 97.5%; in test [3], 97.5% (inactive); in test [4] it was 108% (inactive); in test [5], 88.1% (inactive); in test [6] (setting [9]), 97.6%; in test [6] (setting [10]) it was 88.1%. For the same compound, in test [2], the Her2 level is 95.5% (inactive). Besides, in test [6] (H69AR cells + 2 uM doxorubicin), the differential viability (reversal) is -9.48% (inactive). For the same compound, the inhibition in test [7] was -6.4% (inactive); in test [8] it was -3.65% (inactive).
For the compound `CCOc1cc(C(=O)Nc2ccon2)cc(OCC)c1OCC`, the viability in test [1] is 100%; in test [3] it was 100% (inactive); in test [4], 96.8% (inactive); in test [5] it was 99.4% (inactive); in test [6] (setting [9]), 97.2%; in test [6] (setting [10]), 99.4%. In addition, the Her2 level in test [2] is 110% (inactive). Besides, in test [6] (H69AR cells + 2 uM doxorubicin), the differential viability (reversal) is 2.21% (inactive). Besides, the inhibition in test [7] was -3.03% (inactive); in test [8] it was -1.17% (inactive).
On to `Fc1ccccc1-c1nc(-c2ccccc2)no1`, for which the viability in test [1] was 85.5%; in test [3], 85.5% (inactive); in test [4], 81.4% (inactive); in test [5], 111% (inactive); in test [6] (setting [9]) it was 90.9%; in test [6] (setting [10]), 111%. Besides, the Her2 level in test [2] was 69% (inactive). In test [6] (H69AR cells + 2 uM doxorubicin), the differential viability (reversal) is 19.6% (inactive). Moreover, the inhibition in test [7] was 1.05% (inactive); in test [8], -3.87% (inactive).

A word on the viability: it is a read-out of living cells in per cent, often relative to untreated cells. A word on the inhibition: it is the change of the read-out against control, counted positive when it falls.
